{"data": "Experimental data of several laboratories", "matrix": "plasma"}
{"Compound": "CN(C)CCc1c[nH]c2ccccc12", "host": "human", "route": "intravenous", "dose": "9 mg", "setting": "healthy volunteers, infusion", "measurement": "AUC(0-inf)", "result": "0.00587 µg·h/mL"}
{"Compound": "OCc1ncc2n1-c1ccc(Cl)cc1C(c1ccccc1F)=NC2", "host": "human", "route": "oral", "dose": "2 mg", "measurement": "AUC(0-inf)", "result": "0.00963 µg·h/mL"}
{"Compound": "Cc1ncc2n1-c1ccc(Cl)cc1C(c1ccccc1F)=NC2", "host": "male human", "route": "oral", "dose": "7.5 mg", "measurement": "AUC", "result": "0.117 µg·h/mL"}
{"Compound": "COc1ccc(C[C@@H]2NC(=O)[C@H]([C@@H](C)O)NC(=O)[C@@H]3[C@@H]4CCN3C(=O)[C@@H]3Cc5cn(c6ccc(F)cc56)CCCCCCN(Cc5ccc(cc5)CCNC(=O)[C@]5(C)CCCN5C2=O)C(=O)CCC(=O)N[C@@H](C)C(=O)N[C@H](CNC(=O)CCCCC[N+](C)(C)C)C(=O)N[C@@H](Cc2cccc(c2)CNC(=O)CO4)C(=O)N3)cc1", "host": "human", "route": "oral", "dose": "200 mg", "setting": "single dose", "measurement": "AUC(0-t)", "result": "481 nM·h"}
{"Compound": "C=C(C)[C@@H]1CC[C@]2(NCCN3CCS(=O)(=O)CC3)CC[C@]3(C)[C@H](CC[C@@H]4[C@@]5(C)CC=C(C6=CC[C@@](COc7ncccc7C#N)(C(=O)O)CC6)C(C)(C)[C@@H]5CC[C@]43C)[C@@H]12", "host": "human", "route": "oral", "dose": "100 mg", "setting": "fasted, tablet", "measurement": "AUC(0-inf)", "result": "28 µg·h/mL"}
{"Compound": "CC(=C/C=C/C(C)=C/C(=O)O)/C=C1\\CCCc2ccccc21", "host": "human", "route": "oral", "dose": "20 mg", "setting": "single dose, fasted, healthy volunteers", "measurement": "AUC(0-inf)", "result": "0.827 µg·h/mL"}
{"Compound": "N=C(N)NCCC[C@@H](NC(=O)[C@@H](N)Cc1ccccc1)C(=O)N[C@@H](Cc1ccccc1)C(=O)N[C@@H](CCCCN)C(N)=O", "host": "human", "route": "subcutaneous", "dose": "25 mg", "setting": "patients", "measurement": "AUC(0-t)", "result": "4.62 µg·h/mL"}
{"Compound": "c1cc([C@H]2CC[C@]3(CC2)OO[C@]2(O3)C3CC4CC(C3)CC2C4)ccc1OCCN1CCOCC1", "host": "human", "route": "oral", "dose": "200 mg", "setting": "patients", "measurement": "AUC(0-inf)", "result": "3.18 µg·h/mL"}
{"Compound": "C=CCNc1c(O)cc2c(O)c1C[C@@H](C)C[C@H](OC)[C@H](O)[C@@H](C)/C=C(\\C)[C@H](OC(N)=O)[C@@H](OC)/C=C\\C=C(/C)C(=O)N2", "host": "human", "route": "intravenous", "dose": "400 mg/m²", "setting": "patients, infusion", "measurement": "AUC(0-inf)", "result": "11.7 µg·h/mL"}
{"Compound": "CC(C)[C@H](N)C(=O)NCCCS(=O)(=O)O", "host": "human", "route": "oral", "dose": "256.5 mg", "setting": "multiple doses, twice daily, fasted", "measurement": "AUC(0-t)", "result": "11.2 µg·h/mL"}
